Test results as given in the RNAGym collection of RNA variant scans (doi:10.1126/science.aae0568).
Fewer inactive variants are shown than the library holds.

B1: tRNA (parent)
chain: GUUCCGUUGGCGUAAUGGUAACGCGUCUCCCUCCUAAGGAGAAGACUGCGGGUUCGAGUCCCGUACGGAACG

Variants of: B1
Test: yeast fitness relative to wild type (ratio to wild type); higher = fitter; tRNA-Arg(CCU), competitive growth, 37 C, YPD
In short: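 The tRNA-Arg(CCU) gene variants were made by chemical synthesis with a 3% per-site mutation rate at 69 sites and inserted at the native genomic locus of Saccharomyces cerevisiae. After pooling, the strains were competed in YPD at 37°C for 24 hours in six parallel replicates. Gene amplicons from the start population and each end population were read by 100-nucleotide paired-end sequencing, and Darwinian fitness relative to wild type was taken from genotype frequency changes. Genotypes needed ≥ 100 starting reads, and estimates < 0.5 were set to 0.5.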

Variant	yeast fitness
GUUCCGUUGGCGUAAUGGUUACGCGUCUCCCUCCUUAGGAGAACACUGCGGGUUCGAGUCCCGUACGGAACG [A20U A36U G44C]	≤ 0.5
GUUCCGUUGGCGUAAUGGUUACGCGUCUCCCUCCUAAGGAGAGGACUGCGGGUUCGAAUCCCGUACGGAACG [A20U A43G G58A]	0.91
GUUCCGUUGGCGUAAUGGUUACGCGUCUCCCUCCUCAGGAGAAGACUGCGGGUUCGAGUACCGUACGGAACG [A20U A36C C60A]	≤ 0.5
GUUCCGUUGGCGUAAUGGUUACGCGUCUCCCUCCUAAGGUGAAGACUGCGGGUUCGAGUCCCGUACGGUACG [A20U A40U A69U]	0.73
GUUCCGUUGGCGUAAUGGUUACGCGUCUCCCUCCUACGGAGAUGACUGCGGGUUCGAGUCCCGUACGGAACG [A20U A37C A43U]	0.59
GUUCCGUUGGCGUAAUGGUUUCGCGUCUCCCUGCGAAGGAGAAGACUGCUGGUUCGAGUCCCGUACGAAACG [A20U A21U C33G U35G G50U G68A]	0.637
GUUCCGUUGGCGUAAUGGUUACGCGUCUCCCUCCUAAGGAGUAGACUGCGGGUUCGAGACCCGUACGGAACG [A20U A42U U59A]	0.59
GUUCCGUUGGCGUAAUGGUGACGCGCCUCCCUCCUAAGGAGAAGACUGCGGGUUCGAGUCCCGUACGGAACG [A20G U26C]	0.984
GUUCCGUUGGCGUAAUGGUUACGCGUCUCCCUCCUAAGGAGAAGCCUGCGGCUUCGAGUCCCGUACGGAACG [A20U A45C G52C]	0.568
GUUCCGUUGGCGUAAUGGUUACGCGUCUCCCUCCUAAGGAGAAGACUGCGGGUUCGAGUCCCGUACGGAACG [A20U]	0.986
GUUCCGUUGGCGUAAUGGUUACGCGUCUCCCUCCUAAGGAGAAGACUGCGGGUUCGUGUCCCGUACGGAACG [A20U A57U]	0.762
GUUCCGUUGGCGUAAUGGUUACGCGUCUCCCUCCUAUGGAGAAGACUGCGGGUUCGAGCCCCGUACGGAACG [A20U A37U U59C]	0.675
GUUCCGUUGGCGUAAUGGUGACGCGUCUCCCUCCCAAGGAGAAGACUGCGGGUUCGAGUCCCGUACGGAUCG [A20G U35C A70U]	0.629
GUUCCGUUGGCGUAAUGGUGACGCGUCUCCCUCCUAAGGAGAAGACUGCGGGUUCGAGACCCGUACGGACCG [A20G U59A A70C]	0.646
GUUCCGUUGGCGUAAUGGUUACGCGUCUCCCUCCUAUGGAGAAGACUGCGGGUUCGAGUCCCGUACGGAACG [A20U A37U]	0.811
GUUCCGUUGGCGUAAUGGUUGCGCGUCUGCCUCCUAAGGAGAAGACUGGGGGUUCGAGUCCCCUACGGAACG [A20U A21G C29G C49G G63C]	≤ 0.5
GUUCCGUUGGCGUAAUGGUUCCGCGUAUCCCUCCUAAGGAAAAGACUGCGGGUUCGAGUCCCGUACGGAACG [A20U A21C C27A G41A]	≤ 0.5
GUUCCGUUGGCGUAAUGGUUACGCGUCUCCCUCCUAAGGAGUAGACUGCGGGUUCGAGUCCCGUACACAACG [A20U A42U G67A G68C]	≤ 0.5
GUUCCGUUGGCGUAAUGGUGACGCGUCUCCCUCCUAAGGAGAAGACUGCGGGUCCGAGUCCCGUACGGAACG [A20G U54C]	0.719

Variant	yeast fitness
GUUCCGUUGGCGUAAUGGUGACGCGUCUCCCGCCUAAGGAGAAGACUGCGGGUUCGACUCACGUUCGGAACG [A20G U32G G58C C61A A65U]	≤ 0.5
GUUCCGUUGGCGUAAUGGUUACGCGUCUCCCUCCUAAGGAGACGACUGCGGGUCCGAGUCCCGUACGGAACG [A20U A43C U54C]	≤ 0.5
GUUCCGUUGGCGUAAUGGUUAGGCGUCUCCCUCCUAAGGAGAAGACCGCGGGUUCGAGUCCCGUACGGAACG [A20U C22G U47C]	≤ 0.5
GUUCCGUUGGCGUAAUGGUUACGCGUCUCCCUCCUAAGGAGCAGACUACGGGUUCGAGUCCCGUACGGAACG [A20U A42C G48A]	0.543
GUUCCGUUGGCGUAAUGGUGACGCGUCUCCCUCCUAAGGAGAAGACCGCGGGUUCGAGUCCCGUACGGAACG [A20G U47C]	0.947
GUUCCGUUGGCGUAAUGGUUACGCGUCUCCCUCCUAAGGGGAAGACUGCGGGUUCGGGUCCCGUACGGAACG [A20U A40G A57G]	0.67
GUUCCGUUGGCGUAAUGGUGACGCGACUCCCUCCUAAGGAGAAGACUGCGGGUUCGAGUCCCGUACGGAUCG [A20G U26A A70U]	0.717
GUUCCGUUGGCGUAAUGGUUGAGCGUCUCCCUCCUAAGGAGAAGACUGGGGGUUCGAGUCCCGUACGGAACG [A20U A21G C22A C49G]	≤ 0.5
GUUCCGUUGGCGUAAUGGUGACGCGUCUCCCUCCUAAGGAGAAGACUGCGGGUGCGAGUCCCGUAGGGAACG [A20G U54G C66G]	≤ 0.5
GUUCCGUUGGCGUAAUGGUGACGCGUCUCCCGCCUAAGGAGAAGACUGCGGGUUCGAGUCCCGUACGGAACG [A20G U32G]	0.672
GUUCCGUUGGCGUAAUGGUGACGCGUCUCCCCCCUAAGGAGAAGACUGCGGGUUCGAGUCCCGUACGGAACG [A20G U32C]	0.949
GUUCCGUUGGCGUAAUGGUUAGGCGUCUCCCUCCUAAGGGGAAGACUGCGGGUUCGAGUCCCGUAUGGAACG [A20U C22G A40G C66U]	≤ 0.5
GUUCCGUUGGCGUAAUGGUUACGCGUCUCCCUCCUAGGGAGAAGACUGCGGGUUCGAGUCCCGUAAGGUACG [A20U A37G C66A A69U]	≤ 0.5
GUUCCGUUGGCGUAAUGGUUACGCGUCUCCCUCCUAAGGAGAAGUCUGCGGGUUCGAGUCCCGUACGGAACG [A20U A45U]	0.777
GUUCCGUUGGCGUAAUGGUGACGCGUCUCCCACCUAAGGAGACGACUGCGGGGUCGAGUCCCGUACGGAACG [A20G U32A A43C U53G]	0.607
GUUCCGUUGGCGUAAUGGUUACGCGUCUCCCUCCUAAGGAGAAGACUGCGGGUUCGAGUCCCGUCCGGAACG [A20U A65C]	0.823
GUUCCGUUGGCGUAAUGGUGACGCGUCGCCCUCCUAAGGAGAAGACUGCGGGUUCGAGUCCCGUACGGAACG [A20G U28G]	0.86
GUUCCGUUGGCGUAAUGGUGACGCGUCACCCUCCUAAGGAGAAGACUGCGGGUUCGAGUCCCGUACGGAACG [A20G U28A]	0.807
GUUCCGUUGGCGUAAUGGUUACGCGUCUCCCUCCUGAGGAGAAGACUGCGGGUUCGAGUCCCGUACCGCACG [A20U A36G G67C A69C]	≤ 0.5
